Assay results from different studies.
≈ marks a conversion by molar mass, not a printed value.

SMILES	technique	sample	time	pH	temperature	quantity	value
CN1CCN(c2cccc(-c3ccc4ncnc(Nc5ccc(Cl)c(C(F)(F)F)c5)c4c3)c2)CC1	–	aqueous buffer	–	pH 7.4	25 °C	thermodynamic solubility	< 1.4 µM
C=CCn1c(=O)c2cnc(Nc3ccc(N4CCN(C)CC4)cc3)nc2n1-c1ccc2c(n1)[C@@](O)(CC)CC2	–	PBS	–	pH 7.4	–	thermodynamic solubility	2130 µM
CCN(CC)CCNC(=O)c1cc(S(C)(=O)=O)cnc1OC	–	PBS	2 h	pH 7.4	25 °C	kinetic solubility	393 µM (≈ 129 µg/mL)
N#Cc1ccc(C[C@H](NC(=O)Nc2ccc(F)cc2)C(=O)N2CCc3ccccc32)cc1	–	aqueous buffer	2 h	pH 7.4	37 °C	kinetic solubility	10.5 µM (≈ 4.5 µg/mL)
Cc1ccccc1CN1C(=O)C2=C(CCN(Cc3ccccc3)C2)N2CCN=C12	shake flask	aqueous buffer	–	pH 6	–	solubility	260 µg/mL
FC(F)(F)c1cc(Nc2ncnc3ccc(-c4cccc(N5CCOCC5)c4)cc23)ccc1Cl	–	aqueous buffer	–	pH 7.4	25 °C	thermodynamic solubility	< 0.7 µM
N#Cc1ccc(C[C@H](Nc2nnc(-c3ccc(F)cc3)s2)C(=O)N2CCc3ccccc32)cc1	–	aqueous buffer	2 h	pH 7.4	37 °C	kinetic solubility	4.5 µM (≈ 2.11 µg/mL)
CCCCCCCCCCCCCCCC(=O)NCCO	–	water	12 h	–	37 °C	thermodynamic solubility	< 16 µg/mL
O=C(N1CCCCC1)C12CC(c3ccccc3)(C1)C2	–	PBS	2 h	pH 7.4	25 °C	kinetic solubility	266 µM (≈ 67.9 µg/mL)
N#Cc1ccc(C[C@H](Nc2c(Nc3ccc(Br)cc3)c(=O)c2=O)C(=O)N2CCc3ccccc32)cc1	–	aqueous buffer	2 h	pH 7.4	37 °C	kinetic solubility	9.2 µM (≈ 4.98 µg/mL)
Fc1ccccc1Nc1nc(-c2ccncc2)nc2c1CNCC2	–	PBS	24 h	pH 7.4	–	kinetic solubility	> 250 µM
N#Cc1ccc(C[C@@H](Nc2c(Nc3ccc(F)cc3)c(=O)c2=O)C(=O)N2CCc3ccccc32)cc1	–	aqueous buffer	2 h	pH 7.4	37 °C	kinetic solubility	11.8 µM (≈ 5.67 µg/mL)
CNS(=O)(=O)c1ccc(Nc2ncc(C(F)(F)F)c([C@H]3CC[C@@](C)(O)CC3)n2)c(C)c1	–	FaSSIF	2 h	–	–	solubility	128 µM
CCCCCCCCCCCCCCCC(=O)NCCOC(=O)C[C@@H](CN)CC(C)C	–	water	12 h	–	37 °C	thermodynamic solubility	3460 µg/mL
N#Cc1ccc(C[C@H](Nc2nnc(-c3ccc(F)cc3)o2)C(=O)N2CCc3ccccc32)cc1	–	aqueous buffer	2 h	pH 7.4	37 °C	kinetic solubility	4.8 µM (≈ 2.18 µg/mL)
